Reference: the EternaBench riboswitch data

Test system: MS2 coat protein
Test: apparent Kd, MS2 coat protein; higher = weaker binding; RNA-MaP array; FMN 200 µM where present
Method in brief: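 Designs were transcribed by stalled E. coli RNA polymerase on Illumina sequencing-chip clusters. They were titrated with SNAP-549-labelled MS2 coat protein from 0.7 or 1.5 nM, doubling to 3 µM, without and then with constant ligand. Buffer: 100 mM Tris-HCl pH 7.5, 80 mM KCl, 4 mM MgCl2, BSA, DTT, yeast tRNA, Tween-20. Green signal was normalised to red-channel RNA signal and control-cluster median Fmax. Apparent Kd is the median of filtered per-cluster binding-curve fits.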

[1] = designed as: OFF switch for flavin mononucleotide, no ligand
[2] = ligand present: flavin mononucleotide, designed as: OFF switch for flavin mononucleotide
[3] = designed as: ON switch for flavin mononucleotide, no ligand
[4] = ligand present: flavin mononucleotide, designed as: ON switch for flavin mononucleotide

Row | Sequence | apparent Kd [1] [nM] | apparent Kd [2] [nM] | apparent Kd [3] [nM] | apparent Kd [4] [nM]
1 | UUAUUAUAUGUAGGAUAUGCGUAUUAUUGUUAUGCAGAAGGACAUGAGGAUCACCCAUGUAUAUUAUUGUUGUAUAUUAUAUAU | 23.5 | 43 |  | 
2 | AGGAGACAUGAGGAUCACCCAUGUGCACGGUGAAGAGGAUAUGUGCGUGGAGAGACACGGACAGAAGGCUUAAGAA |  |  | 65.3 | 33
3 | UGAACUAUGUAGAAGGCCCAUAUUUAUAUAUAGGGAGGAUAUACAUGAGGAUCACCCAUGUAAAGAGCAAGAGGACUUGUCAGA | 14.2 | 37.3 |  | 
4 | GGCCAAGUCGAGAAGGCCGGUAGACAUGAGGAUCACCCAUGUAGUGCGUGGAGGAUAUUGAAUGGGUGGCGUAGGACCUGCGUU |  |  | 106 | 18.6
5 | AAUUAACAUGAGGAUCACCCAUGUGAGGAUAUGAUAUUACUUGGACAGCUAUGAUCAAUCAGAAGGCACAUCUU | 22.3 | 28.5 |  | 
6 | CGAAGUCCGUAGAAGGGUGACAUGAGGAUCACCCAUGUGCGAGCGGAUGGAGUCAGCGGCUCGCCACAGGAUAUACGGAGCACG |  |  | 30.6 | 65.3
7 | ACGCUCAGAGGAUAUACAUGAGGAUCACCCAUGUGUUACCGAGGAGUACGGUCGUCACGUAGAAGGCUGGGUAA | 17.9 | 63.2 |  | 
8 | AUAAAUCAUGUAGGAUAUGCGUGGCGAAGCUAUGCAGAAGGACAUGAGGAUCACCCAUGUCUAUCCGUCUGCGUACAGACGGAA | 26.2 | 216 |  | 
9 | ACUGUUAAGACAGGAUAUCGAUUAUAACCUCUAAAACAUGAGGAUCACCCAUGUAGUCCGUAUUGCGAGAAGGGUCAUUUUAGU |  |  | 295 | 233
10 | GGUCCAUAAUGAGGAUAUGGCACCUUAUUGGUGCCAGAAGGCAUGUCUAUAGACAUGAGGAUCACCCAUGUAAUAAAUUGGACC |  |  | 435 | 43.3
11 | UAGUUACAUGAGGAUCACCCAUGUGAGGAUAUGAGUCAGUCACGGUGACGUGGCUGACUCAGAAGGCACUAUGG | 198 | 154 |  | 
12 | GUAACUCAUGUAGGAUAUGCAUGGCGAAGCUACGCAGAAGGACAUGAGGAUCACCCAUGUUCUAGCGUCUGAGUACAGAUGCAA | 60.2 | 436 |  | 
13 | CUUUUGUGAGGAUAUGUGGCUUCGAUCGUGAGAUCGAGGCUACAGAAGGCACAUGAGGAUCACCCAUGUUCCUC | 60.4 | 777 |  | 
14 | GUAGAGUCAGGAUAUACAGAAAGUGGCUGGAAAACAGUGGCACAUGAGGAUCACCCAUGUAGAAGGGACUCUAC | 89.4 | 215 |  | 
15 | CGCUAAGAGAACGAUACGAAUAGACAUGAGGAUCACCCAUGUAGAAGGACAACGGAAUAAACGUUGUAGGAUAUACAUUUAGCG | 17.4 | 45.3 |  | 
16 | UUUUUUAUCGUAGGAUAUAGGUUGAAUAAUAGACUAGAAGGACGUGACAUGAGGAUCACCCAUGUUUUUUAAGUGUCGAAGUGU |  |  | 26.9 | 25.7
17 | GGAUAGGACAUAGGAUAUACGUGCUAGAGAUACUAGCAAAAUUUCCUCACAUGAGGAUCACCCAUGUAGAAGGCUGUCCUAUCG | 6.73 | 24.5 |  | 
18 | AAAUUUAACGAAGGAUAUGCUGACAUGAGGAUCACCCAUGUGUGCCUUGUGUUACUGAUUAGGAAGCAGAAGGUCGUAUACAUA | 831 | 414 |  | 
19 | GGUUGUUAUGACAGCGAGUGUUAGAGAAGGUACAUGAGGAUCACCCAUGUACGUGAUCUUGCGAGUAAGGAUAUCUGUUAUUCA | 5.65 | 5.83 |  | 
20 | GGUACCUUCACAGGAUAUGCUAUCGUUUCGGUAGCAGAAGGGUGAUACAUGAGGAUCACCCAUGUGGUGCCAGGGCGUGAGCCC |  |  | 842 | 329
21 | GUUGGGCCUCCCUCUCCACGUUCAACAUGAGGAUCACCCAUGUAGGAUAUCGUUUGUUUUUUUUACGAGAAGGGCGUACUUCCC | 8.99 | 8.06 |  | 

Row | Sequence | apparent Kd [1] [nM] | apparent Kd [2] [nM] | apparent Kd [3] [nM] | apparent Kd [4] [nM]
22 | AACGAAGAGGAGAAGGGUGAUGGGUCCUCAUGACCCGGAGGGCCGCGGCACAGGAUAUCCAUGUCACAUGAGGAUCACCCAUGU |  |  | 123 | 18.5
23 | AAUAUAAAGAGCUGGACCUUAAUAACAUGAGGAUCACCCAUGUAGGAUAUCAGCACGAUAAGUGCUGAGAAGGACAUCCAGCUC | 14.4 | 15.1 |  | 
24 | GGAUUACAUGAGGAUCACCCAUGUGAGGAUAUCGAUGUCCUCCCUCCCGUGCGGGACUCGAGAAGGCACUUGGA | 51.9 | 78.8 |  | 
25 | GUGGUCAGACAUGAGGAUCACCCAUGUGGAAUAAAUAAGGAAUAGGAUAUGGAAUAUAGGAUAUACCAGAAGGGUUGGUUGGUG |  |  | 98.4 | 114
26 | AGCGGGUGGGUAGGAUAUGGCUAUGUCUCAUUGCUAGAAGGACCAGCUGCUACAUGAGGAUCACCCAUGUCGUAGUGCACCCAG |  |  | 195 | 12.7
27 | AAAAAAAAAAUGCAGGAUAUGGGAAAAAAAACAUGAGGAUCACCCAUGUAAAAAAAAAAAAAAAACUAGAAGGGUAAAAAAAAAAA |  |  | 80.2 | 62.3
28 | UUUCCUUGUGUGAGGAUAUACUUGUUUGUGUUUUUGUAGAAGGCACAUGAGGAUCACCCAUGUACUCUUUCCUG | 35.1 | 54.3 |  | 
29 | ACAUGAGGAUCACCCAUGUGACCACAAUGGCUGAUAUAGAAACAGGAUAUUCGUGAAUAUCUAACGAAGAAGGGUUAUGACUGG | 77.8 | 85 |  | 
30 | CAUAACGGCUGAGGAUAUUGAAUGUGCGUGGACAUGAGGAUCACCCAUGUUCAAGAAGGCAGCAAUUUACUUGGGUCUACCCGC | 40.9 | 309 |  | 
31 | UGUCAUAUAUAGAAGGGUAGUAGGGAUUUACAUGAGGAUCACCCAUGUAUUAUAGGAUAUGUGUAUAGUUUUUAUUCAAGUUUA | 24.7 | 18.8 |  | 
32 | CGUCGAAAUGUAGGAUAUCUGCACGAUUAGUGCAGAGAAGGACAUGAGGAUCACCCAUGUAGAUCACGACGAAUUAAUUUAAUU | 60.7 | 480 |  | 
33 | GCCAAGCAAAAUAAAAUAAAUAAAACAUGAGGAUCACCCAUGUAGGAUAUGCUACACAAAGUGUAGCAGAAGGACAAGCUUGGC | 14.6 | 19 |  | 
34 | UCGGCGCGAGGAUAUGCGGUUUGUGCUUUGGGCCCUGGCGUACAUGAGGAUCACCCAUGUAGAAGGCGCGUUGC | 19.4 | 20 |  | 
35 | AAGAUCCCUGUUAGGAUAUAGAGAUCGCCUGGGUCCUAGAAGGAACAUGAGGAUCACCCAUGUGACGUAUAUGU | 100 | 228 |  | 
36 | AAACGCGUAGGAUAUACAUGAGGAUCACCCAUGUAUUGGGCUGUUGAUCUUCCUAAGGGUAGAAGGACGGGCAC | 68.1 | 119 |  | 
37 | UCUGAUUGGUGAGGAUAUACAUAAUUUAUGACUGUAGAAGGCACAAACCUCAAGACAUGAGGAUCACCCAUGUGGUAUUUAGAU | 348 | 506 |  | 
38 | AAUUAAUUAAUUAAUAUACAUGAGGAUCACCCAUGUAAGAUCAAGGAUAUCAGCUCGAUUAGAGCUGAGAAGGUGAUCACAUGU |  |  | 357 | 501
39 | UCUACAUAGAUUCAUCAAUACAGUAAGGAUAUGAGAUACAUGAGGAUCACCCAUGUGCAUGUGGAUUAGAAGGUACAAUUAACU | 16.8 | 14.9 |  | 
40 | AAAUUUAACGAAGGAUAUGGUGACAUGAGGAUCACCCAUGUUAAUUUUGUGAUCUUGUUUAAGUUCCAGAAGGUCGUAUACAUA | 210 | 600 |  | 
41 | CAGCGAAAGCUGAAUCUGUAGAGAGAGGAUAUACAAGAAUAAAUCCAUACAUGAGGAUCACCCAUGUAGAAGGCUCUCUACAGU | 7.41 | 26.6 |  | 
